# High-throughput results from PubChem BioAssay.
# FGF22 binding – FGF22 (human) thermal shift binding | Q9HCT0 | recombinant FGF22 thermal shift, SYPRO orange fluorescence; percent of sucrose octasulfate shift, DMSO zero | activity (Tm shift, normalised), % at 9.99 µM | hit rate 1.5% among 340,000 | AID 651658;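 active = mean Tm shift, scaled 0 neutral to 100 positive control, at about 1.3% or above, every replicate too, limit read from the data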
# Target sequence (Q9HCT0 whole entry, looked up): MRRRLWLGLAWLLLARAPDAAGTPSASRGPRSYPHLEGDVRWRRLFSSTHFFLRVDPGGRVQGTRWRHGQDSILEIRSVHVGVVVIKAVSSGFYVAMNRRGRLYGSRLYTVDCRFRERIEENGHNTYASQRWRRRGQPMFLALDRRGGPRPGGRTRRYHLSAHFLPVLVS
# E-selectin induc – E-selectin induction on HUVECs | HUVEC E-selectin immunofluorescence imaging; normalized: neutral wells 0, TNF-alpha wells 100 | activation, % at 7.58 µM | hit rate 0.37% among 260,000;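 active = mean E-selectin-positive cell signal at least 10% of the positive control, reached in at least 60% of replicates, without over 20% cell loss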
#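 Read-out: % PE-positive cells | Test system: HUVEC | Doses: One compound dose added by pin transfer | Buffer or medium: EGM-2 over gelatin coat | Signal: Immunofluorescence imaging | Benchmarks: TNF-alpha, DMSO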
# CFTR F508del cor – correctors of CFTR F508del function in bronchial epithelial cells. CFBE cells, YFP halide quenching; stimulated with forskolin plus potentiator P3; % fluorescence drop versus neutral controls. activity (quench increase), % at 7.58 µM. hit rate 0.36% among 350,000;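 active = mean added fluorescence quench of at least 8% versus neutral control, with both replicates also reaching 8%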;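 also: cells transiently co-express mutant CFTR-F508del with the halide-sensitive YFP; corrector assay measuring rescue of mutant channel to the surface after 24 h compound exposure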
# DENV2 CPE rescue – protects cells from dengue virus 2 cytopathic effect; DENV2-infected cells, cytopathic effect rescue, plate reader; CPE inhibition, % at 9.99 µM; hit rate 1.7% among 350,000; AID 651640; in the data active = CPE inhibition above about 20%, passing the limit was not always enough; tested in BHK-21 cells;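 also: 0% = median of neutral control wells and 100% = median of positive control wells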
# ERAP1 inh – blocks human ERAP1 aminopeptidase activity; recombinant ERAP1, Leu-AMC fluorescence, 60 min; hit rate 0.15% among 340,000; AID 652197; inhibition, % at 10.7 µM;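 active = mean replicate inhibition of at least 30%, or all replicates individually reaching that 30% level; inactive = mean below 30% and not every replicate reaching it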;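 also: 0% = neutral control wells and 100% = L-leucinethiol positive control wells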
# Starred values were filed as active, the others as inactive; ? = inconclusive; . = not tested or not shown; ! = a repeat was not active. Rows were chosen to be rich in hits. Some 3.7% of all compounds tested hit in one or more screens of this group.
SMILES,FGF22 binding,E-selectin induc,CFTR F508del cor,DENV2 CPE rescue,ERAP1 inh
O=C(N/N=C/c1ccc([N+](=O)[O-])cc1)c1ccc(COc2ccccc2-c2ccccc2)cc1,44*,.,1,-9,2
O=[N+]([O-])c1ccc(C[n+]2ccc(Cc3ccccc3)cc2)cc1,0,.,3,.,12
C[C@@H]1CN([C@H](C)CO)S(=O)(=O)c2ccc(-c3cncnc3)cc2O[C@@H]1CN(C)C(=O)Cc1cccnc1,0,0,-3,3,8
Cc1ccc(S(=O)(=O)N2CC[C@@H]3[C@@H](CO)N(C)c4ccc(-c5ccccc5F)cc4[C@@H]32)cc1,0,0,2,7,-1
COc1ccc(Cl)cc1NC(=S)NNC(=O)c1cccnc1,43*,.,-4,-6,6
Cc1ccc(C2=CC(=O)C[C@H](c3ccc4c(c3)OCO4)C2)cc1,0,0,-2,1,-3
O=S(=O)(c1ccc(F)cc1)N1CC[C@@H]2[C@H]1c1cc(-c3ccc(F)cc3)ccc1N[C@@H]2CO,0,-1,-1,86*,.
CN(C)CC(=O)N1CC[C@@H]2[C@H]1c1cc(-c3ccccc3F)ccc1N(C)[C@@H]2CO,0,0,2,49*,.
O=C(Nc1ccccc1)C1C(c2ccccc2)C1(Cl)Cl (configuration not stated),0,0,-5,2,-1
N#C[C@H]1[C@@H](c2ccc(C#Cc3ccccc3F)cc2)[C@@H](CO)N1C(=O)C1CCCC1,.,0,2,33*,1
O=S(=O)(c1cccc(F)c1)N1[C@@H]2CNC[C@H]1C2c1ccc(-c2ccccc2)cc1 (some centres not stated),.,0,0,-5,3
C[C@@H]1CN([C@@H](C)CO)C(=O)Cc2cc(NC(=O)CCN3CCOCC3)ccc2O[C@H]1CN(C)S(=O)(=O)c1cn(C)cn1,1,2,-2,6,0
C/C=C/c1ccc([C@@H]2[C@H](CO)N(CCC(F)(F)F)C23CN(C(=O)COC)C3)cc1,0,0,1,15,-5
CCCC(=O)Nc1ccc2c(c1)C(=O)N(C)[C@H]1CC[C@H](CC(=O)NCCCN(C)C)O[C@@H]1CO2,0,0,3,61*,0
Cc1cc(/C=C2\SC(=O)NC2=O)c(C)n1-c1ccc(N(C)C)cc1,0,-1,-1,0,0
NS(=O)(=O)c1ccc(CCNC(=O)c2cccc(S(=O)(=O)N3CCCC3)c2)cc1,1,.,1,6,-3
CCOCCOC(=O)c1[nH]c2c(c1C)C(=O)CC(c1cccs1)C2 (configuration not stated),0,1,-5,-5,16
COC(=O)c1ccc(/C=N/Nc2nc(N3CCCCC3)nc(N3CCCCC3)n2)cc1,44*,.,0,-1,-5
Cc1ccc(S(=O)(=O)Nc2ccc3c(c2)C(=O)N([C@@H](C)CO)C[C@@H](C)[C@H](CN(C)C(=O)Nc2ccccc2)O3)cc1,0,3,-3,?,12
CC1(C(=O)NCc2ccco2)Cc2c(-c3ccc(C(N)=O)cc3)ccnc2O1 (configuration not stated),0,.,0,40*,-2
CC(C)(C)c1csc(N/N=C/c2cccnc2)n1,44*,0,4,3,3
C[C@H](CO)N1C[C@H](C)[C@H](CN(C)Cc2ccc(C(F)(F)F)cc2)Oc2ccc(NC(=O)Nc3ccc(C(F)(F)F)cc3)cc2CC1=O,0,0,-1,63*,1
O=C(O)CCCNc1n[nH]c(=O)[nH]c1=O,43*,.,.,6,5
CN(C)CCCNC(=O)c1ccc(Oc2ccccc2)cc1,44*,.,1,-2,-1
Cc1noc(C)c1NC(=O)Nc1ccc2c(c1)CC(=O)N([C@H](C)CO)C[C@H](C)[C@H](CN(C)Cc1ccc3c(c1)OCO3)O2,0,.,1,-11,-1
SMILES,FGF22 binding,E-selectin induc,CFTR F508del cor,DENV2 CPE rescue,ERAP1 inh
CCC(=O)N1[C@H](CO)[C@@H](c2ccc(C3=CCCCC3)cc2)[C@@H]1CN(C)C(C)=O,.,0,-3,?,.
C[C@@H]1CN([C@H](C)CO)C(=O)c2cc(NC(=O)CCCN(C)C)ccc2O[C@@H]1CN(C)Cc1ccccc1,0,0,0,5,4
COc1cccc2c1OCC(CN1CCN(CCC(C)C)C(CCO)C1)=C2 (configuration not stated),43*,.,1,6,5
CNC[C@@H]1Oc2c(NS(=O)(=O)c3ccc(OC)cc3)cccc2C(=O)N([C@H](C)CO)C[C@@H]1C,0,.,0,-4,3
C[C@H]1CN([C@@H](C)CO)C(=O)c2cc(C3=CCCC3)cnc2O[C@H]1CN(C)C(=O)Nc1ccccc1,0,0,-1,4,0
Cc1ccccc1-n1ncc2c1CC(C)(C)CC2NC(=O)CSc1ccncc1 (configuration not stated),0,-2,-2,108*,0
CCN(CC)P(=O)(Nc1ccc(Br)cc1)c1c(C)nn(CCC#N)c1NC(=O)c1ccc(Cl)cc1 (configuration not stated),0,50*,6,-1,-2
C[C@@H]1CCCCO[C@H](CN(C)C(=O)Nc2ccc(F)cc2)[C@H](C)CN([C@@H](C)CO)C(=O)c2cc(NC(=O)CCC(F)(F)F)ccc2O1,0,.,0,-1,-1
COc1ccc(C2NC(=S)NC3=C2CCCC3=C2SCCS2)cc1 (configuration not stated),0,.,11*,8,-2
COc1ccc(NC2CC(=O)N(c3cc([N+](=O)[O-])ccc3C)C2=O)cc1 (configuration not stated),43*,.,-2,-5,3
COCC(=O)N1C[C@H](C)[C@@H](OC)CN(C)C(=O)c2cc(NS(C)(=O)=O)ccc2OC[C@@H]1C,0,1,-1,-15,0
C=CCc1cccc(CNc2c(C)cc(C)cc2C)c1O,44*,-1,2,?,3
N/C(Cc1cccc2ccccc12)=N\OC(=O)c1ccc2c(c1)OCO2,44*,.,1,-8,0
C[C@H](CO)N1C[C@H](C)[C@H](CN(C)C(=O)Nc2ccc(C(F)(F)F)cc2)OCCCC[C@H](C)Oc2ccc(NS(=O)(=O)c3ccc(F)cc3)cc2C1=O,0,.,4,82*,-3
C[C@@H]1CCCCO[C@H](CN(C)C(=O)CCCN(C)C)[C@H](C)CN([C@H](C)CO)C(=O)c2cc(NC(=O)Nc3cccc4ccccc34)ccc2O1,-1,0,-2,-2,1
